Source: PubChem (several laboratories)
Hsp70 activator: Hsp70 transcriptional activators, primary screen, cell-based, HeLa, Hsp70 promoter luciferase, luminescence, 10 µM; HeLa Hsp70 promoter luciferase reporter; scaled: vehicle 0, proteasome-inhibitor control 100%; hit rate 0.04% among 200,000; activation, % at 10 µM;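 active means activation above the mean across all tested compounds plus 3 SD, cutoff set per campaign, cut at about 5.5% in these data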;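 further: 100% = MG132 at 30 µM as the positive control and 0% = DMSO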
RBBP9 inh: human RBBP9 inhibitors, primary screen, biochemical, fluorescence polarization, FP-Rh probe, HTS. Serine hydrolase RBBP9 (Homo sapiens), O75884. recombinant RBBP9. inhibition, % at 7.94 µM. hit rate 0.2% among 220,000;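 active means inhibition above the campaign mean of all tested compounds plus 3 SD, cut at about 14% in these data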;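 further: plate controls were DMSO wells with RBBP9 for no effect and wells lacking RBBP9 protein for full effect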
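Material: RBBP9 protein. Amount: RBBP9 at 2.5 µM in dispensed solution, before mixing. Schedule: 30 min then 45 min, 25 °C. Medium: Tris buffer pH 8.0, NaCl, Pluronic. Measured by: fluorescence polarization. Measure: percent inhibition from mP, scaled between DMSO and no-protein wells. Replication: one well per compound.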
PP5 primary: PP5 phosphatase inhibitors, primary screen, biochemical, fluorescence | Serine/threonine-protein phosphatase 5 (Homo sapiens), P53041 | purified PP5c, OMFP substrate fluorescence | inhibition, % at 6.7 µM | hit rate 0.18% among 320,000 | AID 1987, 2009;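 active means inhibition above the campaign's mean inhibition across all tested compounds plus 3 SD, cut at about 9.5% in these data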;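 further: 0% = DMSO only and 100% = 100 µM cantharidin control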
p97 ATPase inh: inhibitors of human p97 ATPase, primary screen, biochemical | Transitional endoplasmic reticulum ATPase (Homo sapiens), P55072 | recombinant p97 ATPase, Kinase-Glo ATP luminescence, 3 h | inhibition, % at 8 µM | hit rate 0.42% among 220,000 | AID 1481, 2009; in the data active means inhibition above about 15%;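 further: 0% = DMSO vehicle and 100% = wells lacking enzyme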
Target sequence (P55072 whole entry, looked up): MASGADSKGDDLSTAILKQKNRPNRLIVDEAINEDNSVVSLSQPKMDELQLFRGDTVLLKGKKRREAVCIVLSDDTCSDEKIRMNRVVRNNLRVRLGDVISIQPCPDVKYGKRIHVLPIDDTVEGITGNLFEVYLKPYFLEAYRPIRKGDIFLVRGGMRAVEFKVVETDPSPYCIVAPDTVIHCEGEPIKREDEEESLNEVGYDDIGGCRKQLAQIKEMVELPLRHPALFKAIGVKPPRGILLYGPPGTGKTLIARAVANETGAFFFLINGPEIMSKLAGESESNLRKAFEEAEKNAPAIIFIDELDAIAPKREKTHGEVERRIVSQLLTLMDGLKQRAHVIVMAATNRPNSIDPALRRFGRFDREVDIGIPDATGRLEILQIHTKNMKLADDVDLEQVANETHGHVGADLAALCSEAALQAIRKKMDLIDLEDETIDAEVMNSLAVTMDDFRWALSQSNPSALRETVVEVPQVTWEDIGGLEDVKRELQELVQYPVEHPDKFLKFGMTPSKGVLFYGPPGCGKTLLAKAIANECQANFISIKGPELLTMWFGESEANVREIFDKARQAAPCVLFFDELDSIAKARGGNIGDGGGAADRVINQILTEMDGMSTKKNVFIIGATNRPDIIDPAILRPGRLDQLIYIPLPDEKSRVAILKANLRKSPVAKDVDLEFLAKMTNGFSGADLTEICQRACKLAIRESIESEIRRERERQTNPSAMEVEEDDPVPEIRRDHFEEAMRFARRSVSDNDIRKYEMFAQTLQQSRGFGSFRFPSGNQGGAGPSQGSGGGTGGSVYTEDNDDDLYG
PP1 inh: PP1-alpha phosphatase inhibitors, primary screen, counter-screen for PP5 inhibitor project, biochemical, fluorescence, OMFP substrate, single point; Serine/threonine-protein phosphatase PP1-alpha catalytic subunit (Homo sapiens), P62136; purified PP1alpha; inhibition, % at 6.7 µM; hit rate 0.9% among 320,000; AID 2235, 2010;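 active means inhibition above the mean inhibition of all tested compounds plus 3 SD, computed separately for each screening campaign, cut at about 15% in these data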
PKD1 kinase inh: inhibitors of human PKD1 kinase, biochemical, fluorescence polarization; inhibition, % (test concentration not listed); hit rate 0.056% among 200,000; Serine/threonine-protein kinase D1 (Homo sapiens), Q15139; PKD1 kinase fluorescence polarization assay; in the data active means inhibition above about 50%
PP1 confirm: PP1 phosphatase inhibitors, confirmation, biochemical, fluorescence, OMFP substrate, triplicate. shares compounds with PP1 inh. inhibition, % at 6.7 µM. hit rate 52% among 1,900. purified PP1alpha;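 active means mean PP1 inhibition above a set limit taken from the earlier primary screen, cut at about 15% in these data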
PP5 counter: PP5 phosphatase inhibition by PP1 hits, confirmation, counter-screen for PP1 inhibitor project, biochemical, fluorescence, triplicate; purified PP5c, OMFP fluorescence; AID 2360, 2010; hit rate 4% among 1,900; inhibition, % at 6.7 µM; shares compounds with PP1 inh;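 active means mean PP5 inhibition over triplicate wells above about 9.5% taken from the earlier PP1 screen, limit read from the data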
Active calls of the source: *; nt = not tested or not shown. Only some compounds are listed: those with a hit (about 1.5% of all), similar ones and a draw of the others.

SMILES | Hsp70 activator | RBBP9 inh | PP5 primary | p97 ATPase inh | PP1 inh | PKD1 kinase inh | PP1 confirm | PP5 counter
O=C(N/N=C/c1ccc2cccc(OCc3ccccc3)c2n1)c1ccc(Cl)cc1 | 0 | -9 | 3 | -4 | 24* | -8 | 2 | 0
O=C1CN(C(=O)COC(=O)CNS(=O)(=O)/C=C/c2ccccc2)c2ccccc2N1 | 0 | -11 | -4 | -6 | -5 | -3 | nt | nt
COc1ccccc1NS(=O)(=O)c1cc(NC(=O)Nc2ccccc2)ccc1N1CCCCC1 | 0 | -14 | 2 | 3 | 1 | 5 | nt | nt
COc1ccc(/C=C2/SC(=O)N(CCC(=O)Nc3ccc(C)cc3)C2=O)cc1OC | 0 | -2 | 3 | 7 | -4 | 3 | nt | nt
CCCCn1c(-c2ccccc2C)nc2cc3[nH]c(=O)c(C(C)C)nc3cc21 | nt | nt | 3 | nt | 4 | nt | nt | nt
COc1ccccc1NC1=C(NC(C)=O)C(=O)c2ccccc2C1=O | 0 | -8 | nt | -5 | nt | -2 | nt | nt
CN(C)/C=C1\C(=O)N(c2ccc([N+](=O)[O-])cc2)N=C1c1ccccc1 | 0 | 7 | 3 | 7 | 22* | -10 | 8 | 1
COc1ccccc1Nc1nnc(SCC(=O)Nc2cc(C)on2)s1 | 0 | -5 | 2 | 2 | 19* | 0 | 12 | -4
CCc1ccc(NC(=O)CS(=O)CC(=O)Nc2ccc(-n3cnnn3)c(C)c2)cc1 (stereo unspecified) | nt | nt | 2 | nt | -1 | nt | nt | nt
CCC(=O)N1CCN(c2ccccc2NC(=O)c2ccc(-c3cccc([N+](=O)[O-])c3)o2)CC1 | 0 | -8 | 2 | -4 | 19* | -4 | 17* | -2
O=C(O)CSc1nnc(COc2ccc(Br)cc2)n1-c1ccccc1 | nt | nt | 2 | nt | 31* | nt | 3 | 2
CC1(C)CCN2CCC(C)(C)c3c(O)ccc1c32 | nt | nt | 0 | nt | 18* | nt | -1 | 7
Cc1ccc(Cn2nnc3c(=O)[nH]c(C4CCN(S(=O)(=O)Cc5ccccc5)CC4)nc32)cc1 | nt | nt | 4 | nt | 10 | nt | nt | nt
CCOC(=O)N1CCN(S(=O)(=O)c2ccc(C(=O)NNc3nc4cc(C)cc(C)c4s3)cc2)CC1 | 0 | -12 | 6 | -5 | 19* | -2 | 26* | 1
Cc1cc(C(=O)CSc2nn(-c3ccccc3)c(=S)s2)c(C)n1Cc1ccco1 | 0 | -12 | 3 | 3 | 20* | -4 | 15 | -2
O=c1cc(-c2ccccc2)[nH]n1-c1nc2ccccc2s1 | 0 | -3 | 2 | 5 | 18* | 1 | 8 | 2
COc1ccc2c(Cl)c(C(=O)N/N=C/c3ccc4c(c3)OCO4)sc2c1 | 0 | 3 | 0 | 1 | 20* | 1 | 48* | 2
Cn1nnnc1SCc1ccc(C(=O)Nc2nccs2)cc1 | 0 | -1 | 2 | 4 | -2 | -3 | nt | nt
Cc1ccn2c(Nc3ccc4c(c3)OCO4)c(-c3ccccn3)nc2c1 | 0 | -5 | 4 | 3 | 28* | -6 | 47* | -2
CC(=O)C1=C(O)C(=O)N(c2ccc(Br)cc2)C1c1ccc(Br)cc1 (stereo unspecified) | nt | nt | 4 | nt | 24* | nt | 23* | -3
